Test results as given in ChEMBL document CHEMBL1158066, “Phytochemical constituents from Salsola tetrandra” (J Nat Prod, 2006).
Values after ≈ are worked out from the molar mass of the structure shown.

Assays:
Staphylococcus aureus = assay: Antibacterial activity against Staphylococcus aureus ATCC 29213 by microdilution method; type: functional
Method in brief: (§1)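 Liquid-medium broth microdilution. Strains kept at -70 °C in glycerol Mueller-Hinton broth; fresh subcultures used for each run. Final inoculum (1-5) × 10^5 cfu/mL. MIC taken as the lowest concentration preventing visible growth. MBC taken as the concentration killing ≥99.9% of the initial inoculum, confirmed by subculturing dilutions onto TSA agar at 30 °C for 18-24 h.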

Pseudomonas aeruginosa = assay: Antibacterial activity against Pseudomonas aeruginosa ATCC 27853 by microdilution method; type: functional; method in brief: as §1
Micrococcus luteus = assay: Antibacterial activity against sMicrococcus luteus NCIMB 8166 by microdilution method; type: functional; method in brief: as §1
Escherichia coli = assay: Antibacterial activity against sEscherichia coli ATCC 35218 by microdilution method; type: functional; method in brief: as §1
[1] = tested on: Staphylococcus epidermidis; assay: Antibacterial activity against Staphylococcus epidermidis NCIMB 8853 by microdilution method; type: functional; method in brief: as §1
[2] = Toxicity against Artemia salina; type: organism-based; settings: in vivo, read-out: ED50 (the source's name)
Method in brief: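 Brine shrimp lethality bioassay; the endpoint is death, reported as ED50 in µM.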

SMILES | MBC (Staphylococcus aureus) [µg/mL] | MIC (Staphylococcus aureus) [µg/mL] | MIC (Pseudomonas aeruginosa) [µg/mL] | MBC (Micrococcus luteus) [µg/mL] | MIC (Micrococcus luteus) [µg/mL] | MIC (Escherichia coli) [µg/mL] | MIC [1] [µg/mL] | LC50 [2] [µM] | MBC [1] [µg/mL] | MBC (Escherichia coli) [µg/mL]
COc1cc(/C=C/C(=O)NCCc2ccc(O)cc2)ccc1O [N-TRANS-FERULOYL TYRAMINE] | > 700 | 500 (≈ 1600 µM) | > 700 | > 700 | 500 (≈ 1600 µM) | > 700 | > 700 | – | – | –
C=C[C@](C)(CC/C=C(\C)CO)O[C@@H]1O[C@H](CO)[C@@H](O)[C@H](O)[C@H]1O | > 700 | 700 (≈ 2110 µM) | > 700 | > 700 | 600 (≈ 1810 µM) | > 700 | 700 (≈ 2110 µM) | 21.8 | > 700 | –
CCCCCC(O)C(O)/C=C/C(O)CCCCCCCC(=O)O (centres undefined) | > 700 | 500 (≈ 1510 µM) | > 700 | 500 (≈ 1510 µM) | 400 (≈ 1210 µM) | > 700 | 600 (≈ 1820 µM) | – | > 700 | –
CC/C=C\CC(O)C(O)/C=C/C(O)CCCCCCCC(=O)O (centres undefined) | > 700 | 500 (≈ 1520 µM) | > 700 | 500 (≈ 1520 µM) | 400 (≈ 1220 µM) | > 700 | 600 (≈ 1830 µM) | – | > 700 | –
CC(=O)/C=C/[C@@]12O[C@]1(C)C[C@@H](O)[C@H](O[C@@H]1O[C@H](CO)[C@@H](O)[C@H](O)[C@H]1O)C2(C)C | > 700 | 700 (≈ 1740 µM) | > 700 | > 700 | 500 (≈ 1240 µM) | > 700 | 600 (≈ 1490 µM) | 10.9 | > 700 | –
COc1cc(/C=C/C(=O)NC[C@@H](O)c2ccc(O)cc2)ccc1O | 600 (≈ 1820 µM) | 200 (≈ 607 µM) | > 700 | 700 (≈ 2130 µM) | 400 (≈ 1210 µM) | 400 (≈ 1210 µM) | 600 (≈ 1820 µM) | – | > 700 | 700 (≈ 2130 µM)
N#C[C@H](O[C@@H]1O[C@H](CO)[C@@H](O)[C@H](O)[C@H]1O)c1ccc(O)cc1 [TAXIPHYLLIN] | 700 (≈ 2250 µM) | 400 (≈ 1280 µM) | > 700 | 500 (≈ 1610 µM) | 200 (≈ 642 µM) | 600 (≈ 1930 µM) | 500 (≈ 1610 µM) | 0.96 | > 700 | > 700
COc1cc(O[C@@H]2O[C@H](CO)[C@@H](O)[C@H](O)[C@H]2O)cc(OC)c1OC | > 700 | 700 (≈ 2020 µM) | > 700 | > 700 | 500 (≈ 1440 µM) | > 700 | 600 (≈ 1730 µM) | 28.9 | > 700 | –
